bovine MsrA act = activators of bovine methionine sulfoxide reductase A; purified bovine MsrA, absorbance read-out; 360,000 tested, 0.3% active; activation, % at 10.6 µM; in the data active = activation above about 7.5%;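 also: 0% = vehicle and 100% = reference activator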
ARFGAP1 inh = rat ARFGAP1 inhibition; Arfgap1-stimulated ARF1 GTP hydrolysis, GDP FP detection; 360,000 tested, 0.26% active; inhibition, % at 16.5 µM; Q62848;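 active = inhibition above a per-plate limit, mean inhibition of low control wells plus 3 SD, cut at about 25% in these data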;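 also: 0% = DMSO wells with enzyme and 100% = wells lacking Arfgap1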
Target sequence (Q62848 1-136 limits assumed): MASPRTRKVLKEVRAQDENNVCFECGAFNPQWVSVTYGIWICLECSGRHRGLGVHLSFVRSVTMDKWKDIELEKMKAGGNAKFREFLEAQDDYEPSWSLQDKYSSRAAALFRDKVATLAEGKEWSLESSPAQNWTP
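Material – truncated rat Arfgap1 GAP domain · Buffer or medium – HEPES-based buffer, pH 7.5 · Reagent – human ARF1(Δ1-17)-GTP substrate · Dosing – 16.5 µM single point, 1.26% DMSO · Schedule – GTP hydrolysis reaction 2 h at 25 °C · Technique – GDP detection by fluorescence polarization · Benchmarks – No-Arfgap1 wells (100%) versus DMSO full-reaction wells (0%) · Repeats – single replicate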
ASAP1 GAP inh = ASAP1 ArfGAP inhibition. Q9ULH1. ASAP1-stimulated ARF1 GTP hydrolysis, GDP FP detection. inhibition, % at 16.5 µM. 360,000 tested, 0.19% active. AID 624377; in the data active = inhibition above about 25%;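 also: 0% = vehicle with enzyme and substrate and 100% = no enzyme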
Target sequence (Q9ULH1 325-724 limits assumed): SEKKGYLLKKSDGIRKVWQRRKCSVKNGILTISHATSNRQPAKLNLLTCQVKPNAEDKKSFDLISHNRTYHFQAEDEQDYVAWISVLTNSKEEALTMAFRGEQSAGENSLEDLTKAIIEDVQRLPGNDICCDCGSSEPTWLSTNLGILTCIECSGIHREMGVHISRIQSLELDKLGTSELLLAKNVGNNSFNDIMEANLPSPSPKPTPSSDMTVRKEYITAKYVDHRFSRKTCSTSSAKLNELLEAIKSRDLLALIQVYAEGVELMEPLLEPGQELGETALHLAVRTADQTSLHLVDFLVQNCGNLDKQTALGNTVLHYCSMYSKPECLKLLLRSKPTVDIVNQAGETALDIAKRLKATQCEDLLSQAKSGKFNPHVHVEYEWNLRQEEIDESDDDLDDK
MsrA inh = inhibitors of bovine MsrA; purified bovine MsrA, absorbance read-out; inhibition, % at 15.5 µM; 360,000 tested, 0.75% active;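 also: 0% = vehicle wells with enzyme and 100% = reference inhibitor wells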
MsrA inh confirm = confirmation of bovine MsrA inhibitors. shares compounds with MsrA inh. purified bovine MsrA, absorbance read-out. inhibition, % at 15.5 µM. 2,300 tested, 41% active. AID 651822;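 also: coupled to thioredoxin reductase with NADPH and selenocystamine and DMSO as substrate; 0% = vehicle only and 100% = full effect of reference inhibitor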
An asterisk follows results filed as active; nt = no result shown. Hits are enriched below; roughly 1.4% of the tested compounds scored in any of these assays. Rule as the data show it, unless noted: active = inhibition above about 4.5%; inactive = the rest.

SMILES	bovine MsrA act	ARFGAP1 inh	ASAP1 GAP inh	MsrA inh	MsrA inh confirm
O=C(/C=C/c1cccs1)Nc1nccs1	-6	1	11	6.4*	7.2*
CCN1CCN(c2nc(Nc3ccccc3)nc(N)c2[N+](=O)[O-])CC1	2	3	-9	4.8*	4
CC(=O)N=Cc1c(C)c(C#N)c(=O)n(C)c1O	-3	2	2	3	nt
CC(=O)NN1C(=O)c2ccccc2NC1c1ccc(N(C)C)cc1 (configuration not stated)	-7	-5	-4	6.3*	1
S=C(NCCCN1CCOCC1)N(Cc1ccccc1)Cc1ccccc1	-2	-7	10	-1	nt
Cc1ccc(N=c2c([N+](=O)[O-])nn(-c3ccccc3)n2O)c(C)c1	-10	1	9	12*	15*
Cc1cccc2nc(-c3ccccc3)c(-c3ccc(CN4CCC5(CC4)CNc4ccccc45)cc3)nc12	nt	4	-4	1	nt
Cc1nc(N2CCN(Cc3ccc4c(c3)OCO4)CC2)c2oc3ccccc3c2n1	-4	-1	5	9.9*	0
COC(=O)C1=C(C)N(Cc2ccc(Br)cc2)C(=S)NC1c1cccc(F)c1 (configuration not stated)	nt	18	7	1	nt
CC(=O)Oc1ccccc1Cn1c(C)c(C(=O)NCc2ccccc2C(F)(F)F)sc1=O	-1	-5	4	-1	nt
O=S(=O)(Nc1ccc2cn[nH]c2c1)c1cc(Br)ccc1Br	-3	9	16	6.2*	3
COc1ccc(/C=N/NC(=O)c2[nH]c3ccc(Br)cc3c2-c2ccccc2)c(C(=O)O)c1OC	-2	-4	3	3	nt
CO/N=C/C(C#N)=C/c1ccc(OC)c(OC)c1	-4	3	6	5.1*	3
COc1cccc(CSc2nccn2C)c1	-7	-8	-10	0	nt
COc1cc(/C=N/N(C)c2ccccc2)ccc1O	-1	15	3	5.3*	4
Cc1cccc(C(=O)Nc2oc(-c3ccccc3)cc2C#N)c1	-2	-2	5	0	nt
O=C1c2ccccc2C(=O)c2c(Nc3ccc(CCO)cc3)ccc(O)c21	-1	-3	0	1	nt
COc1ccc(/C=N/NC(=O)c2cc3c(OC)ccc(OC)c3[nH]2)cc1O	-5	-1	12	6.6*	5.8*
COc1ccc(F)cc1C(=O)C1CCCN(C(=O)c2ccccc2N(C)C)C1 (configuration not stated)	1	8	15	-1	nt
Cc1ccc(S(=O)(=O)N(C)CC(=O)N2CCCCCC2)cc1	-2	11	-3	0	nt
Cc1cccc(C)c1N=Nc1c(C)cc(O)cc1C	-6	0	2	-1	nt
Cc1c(C(=O)N/N=C/c2cccs2)nc2ccccn12	-1	3	-9	6.6*	6.4*
CCOC(=O)C1CCN(CC(=O)c2ccc(O)c(C)c2O)CC1	-9	1	-5	4.7*	4
COc1cccc(/C=N/NC(=O)c2cc3c(OC)cccc3[nH]2)c1OC	-4	5	10	5.3*	3
COCCNC(=O)/C(C#N)=C\c1ccc(CNS(=O)(=O)c2ccc(C)cc2)o1	-3	1	9	4	nt
SMILES	bovine MsrA act	ARFGAP1 inh	ASAP1 GAP inh	MsrA inh	MsrA inh confirm
O=C(C(=O)N1CCC(CNS(=O)(=O)c2ccc(F)c(F)c2)CC1)c1cc2ccccc2o1	nt	7	2	1	nt
COc1ccc(/C=N/Nc2ncnc(Cl)c2N)cc1OC	-2	6	12	3	nt
CCCCNC(=O)C1(C)CCN1C(=O)c1cc(C)n(C(C)(C)C)n1 (configuration not stated)	-2	-2	8	0	nt
Cc1cc(=O)oc2c(C(=O)/C=C\c3cccs3)c(O)ccc12	-6	-7	0	5.2*	6.3*
COc1ccccc1CC(=O)NC1CCCc2ccccc21 (configuration not stated)	-3	-6	2	0	nt
CN(Cc1ccccc1)C(=O)c1ccc(NC(=O)C2CCN(C(=O)OC(C)(C)C)CC2)cc1	-2	4	-12	-1	nt
COc1ccc(/C=N/NC(=O)c2cnccn2)cc1O	-6	-3	12	4.8*	4.8*
O=C(COc1ccccc1F)c1ccc(O)cc1O	-6	-12	-4	7.6*	4
CC(C)CNC(=O)c1coc(=O)c(Br)c1	-6	5	-6	5.7*	6.1*
CCCCCc1ccc(C(=O)CCC(=O)OCC(=O)N(CC)c2c(N)n(Cc3ccccc3)c(=O)[nH]c2=O)cc1	1	7	-5	-1	nt
CCNC(=O)N(C)C[C@H]1N[C@@](CC)(C(=O)OC)[C@H]2C(=O)N(Cc3ccccc3)C(=O)[C@@H]12	-1	-8	14	2	nt
COc1ccc(S(=O)(=O)N2CCCCC2)cc1N(C)S(=O)(=O)c1ccccc1	-1	5	-8	1	nt
COc1cc(/C=C2/C(=O)N(c3ccc([N+](=O)[O-])cc3)N=C2N2CCOCC2)ccc1O	-3	18	1	4.7*	4.6*
COc1cccc(C(=O)NCCN2CCC(n3c(=O)[nH]c4ccccc43)CC2)c1	0	-2	-2	-1	nt
CS(=O)(=O)N1CCN(c2ccc([N+](=O)[O-])c(NCc3ccccc3)c2)CC1	-2	-16	5	1	nt
CN1CCc2c(sc3c2C(=O)NC(c2ccco2)N3)C1 (configuration not stated)	-3	5	2	3	nt
O=[N+]([O-])c1ccc(O)c(C=Nc2cccc3ncccc23)c1	-14	5	7	5.2*	3
Cc1ccccc1-c1nc(C#N)c(N2CCCCC2)o1	-4	-6	0	8.4*	8.6*
O=C(O)CC1S/C(=N/N=C/c2ccc([N+](=O)[O-])cc2)N(c2ccc(O)cc2)C1=O (configuration not stated)	-4	-7	20	6.8*	3
COc1cccc(/C=N/n2c(C3CCCCC3)n[nH]c2=S)c1	2	0	-5	8.2*	6.5*
COCc1c(C(=O)N/N=C/c2ccc(C)o2)nnn1-c1nonc1N	-1	-3	-6	6.6*	5
O=[N+]([O-])c1ccc(N2CCCC2)c([N+](=O)[O-])c1	-5	8	-7	9.0*	5.5*
COc1ccccc1C1Nc2ccccc2NC2=C1C(=O)CC(C)(C)C2 (configuration not stated)	-4	3	0	5.4*	4
Cc1c(/C=N/Nc2ccc(F)cc2)c(O)n(C)c(=O)c1C#N	-15	0	-8	6.4*	6.7*
O=S(=O)(NCCCNS(=O)(=O)c1c(F)cccc1F)c1ccc2c(c1)OCCO2	0	9	9	0	nt
CCOc1ccc(CCNC(=O)c2nnc(CS(=O)(=O)c3ccccc3)o2)cc1OCC	-6	0	6	2	nt
C(=C\c1nc2ccccc2[nH]1)/c1ccccc1	-9	5	4	4.7*	4
Cn1c(=O)[nH]c(Nc2ccccc2)c([N+](=O)[O-])c1=O	-8	-2	5	6.4*	4
CSc1nc2[nH]c3c(c2c2nnnn12)CCCC3	-11	-8	10	12*	10*

Screening data from PubChem BioAssay.
